Laboratory results: article PMC4357494 (Journal of molecular biology, 2014)
Where a SMILES comes first, the peptide text is derived from it.

Assays:
Bcl-xL (residues 1-209) [1] = molecular target: T1, Bcl-xL (residues 1-209) (Homo sapiens, UniProt Q07817); experiment: fluorescence polarisation
Bcl-2 (residues 1-217) [2] = molecular target: T2, Bcl-2 (residues 1-217) (Homo sapiens, UniProt P10415); experiment: fluorescence polarisation
[3] = system: Mcl-1 2640 cells (Mcl-1 dependent); experiment: BH3 profiling, Mcl-1 2640; assay type: cell-based, murine; conditions: 5 μM peptide
Outline: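 Myc-driven murine leukemia line, Mcl-1 dependent, grown in RPMI 1640 with 10% FBS and […] 2-mercaptoethanol. Permeabilized cells at 2×10^4/well, triplicate wells, exposed to peptides including 5 μM. JC-1 read-out; depolarization expressed as percentage relative to FCCP (full) and DMSO (none). At least three biological replicates.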

[4] = system: Bcl-2 3256 cells (Bcl-2 dependent)
[5] = molecular target: primary human platelets (Bcl-xL dependent) (Homo sapiens, UniProt Q07817); conditions: primary human platelet samples
Mcl-1 (residues 172-327) = Mcl-1 (residues 172-327) (Homo sapiens, UniProt Q07820); experiment: Fluorescence polarization binding assay, Mcl-1; conditions: for competition with fluorescently labeled Bim-BH3 for binding to Mcl-1 (in words): FP competition
Outline: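 E. coli-expressed Mcl-1 (residues 172-327) in competition FP: 20 mM sodium phosphate, 50 mM NaCl, 1 mM EDTA, 0.001% Triton X, 5% DMSO, pH 7.8, 25 °C. Serially diluted unlabeled peptide plus 10 nM fluorescein tracer, 15 min, then protein. Tracer is 18-mer Bim-BH3 with 50 nM Mcl-1, or 23-mer Hrk-BH3 with 500 nM Mcl-1.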

Bcl-xL (residues 1-209) [6] = molecular target: T1, Bcl-xL (residues 1-209); experiment: Fluorescence polarization competition binding assay, Bcl-xL
DHL10 cells = experiment: BH3 profiling, DHL10; assay type: cell-based; conditions: Bax- and Bak-deleted cell line
Outline: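 Test peptides (N-acetylated, C-amidated) titrated onto permeabilized Su-DHL10 cells (RPMI 1640, 10% FBS), 2×10^4 cells/well, triplicate wells per concentration. JC-1 fluorescence gives membrane-potential loss, normalized as 1 – [(Dsample–DFCCP)/(DDMSO–DFCCP)] against FCCP and DMSO. EC50 from global fit with linked baselines; at least three biological replicates, 2-3 days of culture apart.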

Bcl-xL = experiment: Yeast-surface display, dual color fluorescence binding with competitors; parameters: species or system human; conditions: 100-fold excess of each competitor, yeast-displayed peptide
Outline: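 Yeast displaying BH3 peptides incubated with 10 nM Bcl-xL plus 1 μM each of Mcl-1, Bfl-1, Bcl-2 and Bcl-w, competitors premixed. Proteins are E. coli-expressed human constructs. Detection uses primary and labeled secondary antibodies: FITC marks peptide expression, APC marks receptor binding. Flow cytometry with 488 and/or 561 nm excitation.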

Bcl-2 (residues 1-217) [7] = molecular target: T2, Bcl-2 (residues 1-217); experiment: Fluorescence polarization competition binding assay, Bcl-2
Outline: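 Human Bcl-2 (residues 1-217), expressed in E. coli. Buffer: 20 mM sodium phosphate, 50 mM NaCl, 1 mM EDTA, 0.001% Triton X, 5% DMSO, pH 7.8, 25 °C. Competition: test peptide serially diluted, 10 nM fluorescein Bim-BH3 added, 15 min at RT, then 50 nM Bcl-2 (final). Anisotropy read over 2-48 h, then curves fit. Direct: titrated protein, 10 nM probe, read 4-24 h.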

Bcl-w (residues 1-164) = molecular target: T3, Bcl-w (residues 1-164) (Homo sapiens, UniProt Q92843); experiment: Fluorescence polarization competition binding assay, Bcl-w
T3 sequence (Q92843 1-164): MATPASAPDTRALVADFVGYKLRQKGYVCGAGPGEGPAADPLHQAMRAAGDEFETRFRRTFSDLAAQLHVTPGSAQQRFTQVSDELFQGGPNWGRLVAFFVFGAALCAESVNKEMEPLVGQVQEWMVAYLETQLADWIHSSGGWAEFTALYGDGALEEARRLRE
Outline: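 E. coli-expressed Bcl-w (residues 1-164), 50 nM final, competed against 10 nM N-terminal fluorescein 18-mer Bim-BH3. Unlabeled peptide serially diluted and premixed with tracer 15 min before protein. Buffer: 20 mM sodium phosphate, 50 mM NaCl, 1 mM EDTA, 0.001% Triton X, 5% DMSO, pH 7.8, 25 °C.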

[8] = molecular target: OCI-Ly1 cells (Bcl-2 dependent) (Homo sapiens, UniProt P10415)
[9] = molecular target: MDA-MB-231 cells (Bcl-xL dependent) (Homo sapiens, UniProt Q07817)
Bcl-xL (residues 1-209) [10] = molecular target: Bcl-xL (residues 1-209) (human, UniProt Q07817-1 1-209); experiment: fluorescence polarisation
Bcl-2 (residues 1-217) [11] = molecular target: Bcl-2 (residues 1-217) (human, UniProt P10415 1-217); experiment: fluorescence polarisation
[12] = FP competition with fluorescein 18-residue Bim-BH3

T1 sequence (Q07817 1-209): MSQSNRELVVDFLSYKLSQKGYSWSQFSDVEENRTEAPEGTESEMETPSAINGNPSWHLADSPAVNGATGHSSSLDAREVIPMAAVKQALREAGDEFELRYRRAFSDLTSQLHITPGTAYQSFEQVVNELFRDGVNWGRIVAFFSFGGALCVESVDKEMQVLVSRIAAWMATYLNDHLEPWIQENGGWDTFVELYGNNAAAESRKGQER
T2 sequence (P10415 1-217): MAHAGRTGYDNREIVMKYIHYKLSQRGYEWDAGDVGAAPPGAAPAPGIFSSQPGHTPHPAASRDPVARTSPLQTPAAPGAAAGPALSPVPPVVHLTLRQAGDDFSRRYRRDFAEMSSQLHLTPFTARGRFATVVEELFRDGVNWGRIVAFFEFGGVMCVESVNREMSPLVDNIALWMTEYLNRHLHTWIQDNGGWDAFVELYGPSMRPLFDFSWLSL
Mcl-1 (residues 172-327), sequence (Q07820 172-327): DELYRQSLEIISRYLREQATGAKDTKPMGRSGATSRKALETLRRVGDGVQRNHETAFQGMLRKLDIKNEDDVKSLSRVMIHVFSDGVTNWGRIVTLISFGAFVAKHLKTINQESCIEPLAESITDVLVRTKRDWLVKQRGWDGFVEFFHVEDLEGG
OCI-Ly1 cells (Bcl-2 dependent), sequence (P10415 whole entry): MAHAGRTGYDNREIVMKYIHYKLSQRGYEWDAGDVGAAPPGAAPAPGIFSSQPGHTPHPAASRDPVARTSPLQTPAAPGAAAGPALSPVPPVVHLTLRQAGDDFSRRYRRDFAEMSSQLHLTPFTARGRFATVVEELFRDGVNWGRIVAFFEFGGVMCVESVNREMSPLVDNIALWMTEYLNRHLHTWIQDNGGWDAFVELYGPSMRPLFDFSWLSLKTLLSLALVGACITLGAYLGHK
Bcl-xL (residues 1-209) (human, UniProt Q07817-1 1-209), sequence (Q07817 1-209): as the sequence (Q07817 1-209) above
primary human platelets (Bcl-xL dependent), sequence (Q07817 1-209): as above
MDA-MB-231 cells (Bcl-xL dependent), sequence (Q07817 1-209): as above
Bcl-2 (residues 1-217) (human, UniProt P10415 1-217), sequence (P10415 1-217): as the sequence (P10415 1-217) above

Bim-BH3 with the point mutation E2gG (peptide)
Ki (Bcl-xL (residues 1-209) [1]): < 0.1 nM | fold weaker binding than Bim-BH3 (Bcl-2 (residues 1-217) [2]): 7 fold

CC[C@H](C)[C@H](NC(=O)[C@H](CCC(=O)O)NC(=O)[C@H](CCCNC(=N)N)NC(=O)[C@H](C)NC(=O)[C@H](Cc1c[nH]c2ccccc12)NC(=O)[C@H](CCC(N)=O)NC(C)=O)C(=O)NCC(=O)N[C@@H](C)C(=O)N[C@@H](CCC(N)=O)C(=O)N[C@@H](CC(C)C)C(=O)N[C@@H](CCCNC(=N)N)C(=O)N[C@@H](CCCNC(=N)N)C(=O)N[C@@H](CCSC)C(=O)N[C@@H](C)C(=O)N[C@@H](CC(=O)O)C(=O)N[C@@H](CC(=O)O)C(=O)N[C@@H](CC(C)C)C(=O)N[C@@H](CC(N)=O)C(=O)N[C@@H](C)C(=O)N[C@@H](CCC(N)=O)C(=O)N[C@@H](Cc1ccc(O)cc1)C(=O)N[C@@H](CCC(=O)O)C(=O)N[C@@H](CCCNC(=N)N)C(N)=O [Puma, reference compound]
depolarization in the Mcl-1 dependent line (in words) [3]: strong response | EC50 [4]: 663 ± 223 nM

CC[C@H](C)[C@H](NC(=O)[C@H](CCC(=O)O)NC(=O)[C@@H]1CCCN1C(=O)[C@H](CCCNC(=N)N)NC(C)=O)C(=O)N[C@@H](Cc1c[nH]c2ccccc12)C(=O)N[C@@H](Cc1ccc(O)cc1)C(=O)N[C@@H](C)C(=O)N[C@@H](CCC(N)=O)C(=O)NCC(=O)N[C@@H](CC(C)C)C(=O)N[C@@H](CCCCN)C(=O)N[C@@H](CCCNC(=N)N)C(=O)N[C@@H](Cc1ccccc1)C(=O)NCC(=O)N[C@@H](CC(=O)O)C(=O)N[C@@H](CCC(=O)O)C(=O)N[C@@H](Cc1ccccc1)C(=O)N[C@@H](CC(N)=O)C(=O)N[C@@H](C)C(=O)N[C@@H](Cc1ccc(O)cc1)C(=O)N[C@@H](Cc1ccc(O)cc1)C(=O)N[C@@H](C)C(=O)N[C@@H](CCCNC(=N)N)C(N)=O [XXA1] (Ac-RPEIWYAQGLKRFGDEFNAYYAR-NH2)
depolarization of platelets (in words) [5]: potent depolarization | competition with fluorescently labeled Bim-BH3 for binding to Mcl-1 (in words) (Mcl-1 (residues 172-327)): Neither XXA1 nor XXA1_G2gE could compete | depolarization in the Mcl-1 dependent line (in words) [3]: low amount of depolarization | Ki (Bcl-xL (residues 1-209) [6]): ≤ 0.1 nM | affinity for Bcl-xL (in words) (Bcl-xL (residues 1-209) [6]; [12]): sub-nanomolar | EC50 [4]: 540 ± 183 nM | non-specific pore forming activities (DHL10 cells): None | binding to Bcl-xL in the presence of competitor pro-survival proteins (Bcl-xL): robust binding | Kd (Bcl-2 (residues 1-217) [7]): ~17 nM | weakening of binding to Bcl-w relative to Bim-BH3 (Bcl-w (residues 1-164); four mutations combined): ~ 150 fold

Puma-BH3, unlabeled 23-residue peptide
Ki (Bcl-xL (residues 1-209) [1]): 2 nM

Bim-BH3 with the point mutation I3dF (peptide)
Ki (Bcl-xL (residues 1-209) [1]): < 0.1 nM

CC[C@H](C)[C@H](NC(=O)[C@H](CCC(=O)O)NC(=O)[C@@H]1CCCN1C(=O)[C@H](CCCNC(=N)N)NC(C)=O)C(=O)N[C@@H](Cc1c[nH]c2ccccc12)C(=O)N[C@@H](Cc1ccc(O)cc1)C(=O)N[C@@H](C)C(=O)N[C@@H](CCC(N)=O)C(=O)NCC(=O)N[C@@H](CC(C)C)C(=O)N[C@@H](CCCCN)C(=O)N[C@@H](CCCNC(=N)N)C(=O)N[C@@H](Cc1ccccc1)C(=O)NCC(=O)N[C@@H](CC(=O)O)C(=O)N[C@@H](CCC(=O)O)C(=O)N[C@@H](Cc1ccccc1)C(=O)N[C@@H](CC(N)=O)C(=O)N[C@@H](C)C(=O)N[C@@H](Cc1ccc(O)cc1)C(=O)N[C@@H](CCCCN)C(N)=O [Y4eK_21] (Ac-RPEIWYAQGLKRFGDEFNAYK-NH2)
Ki (Bcl-xL (residues 1-209) [6]): 0.4 nM | Ki (Bcl-2 (residues 1-217) [7]): 430 nM | specificity for Bcl-xL over Bcl-2 (Bcl-2 (residues 1-217) [7]; ratio of FP binding constants): ~ 1000 fold | weaker response than XXA1_Y4eK [8]: 3-4 fold

CC[C@H](C)[C@H](NC(=O)[C@H](CCC(=O)O)NC(=O)[C@@H]1CCCN1C(=O)[C@H](CCCNC(=N)N)NC(C)=O)C(=O)N[C@@H](Cc1c[nH]c2ccccc12)C(=O)N[C@@H](Cc1ccc(O)cc1)C(=O)N[C@@H](C)C(=O)N[C@@H](CCC(N)=O)C(=O)N[C@@H](CCC(=O)O)C(=O)N[C@@H](CC(C)C)C(=O)N[C@@H](CCCCN)C(=O)N[C@@H](CCCNC(=N)N)C(=O)N[C@@H](Cc1ccccc1)C(=O)NCC(=O)N[C@@H](CC(=O)O)C(=O)N[C@@H](CCC(=O)O)C(=O)N[C@@H](Cc1ccccc1)C(=O)N[C@@H](CC(N)=O)C(=O)N[C@@H](C)C(=O)N[C@@H](Cc1ccc(O)cc1)C(=O)N[C@@H](Cc1ccc(O)cc1)C(=O)N[C@@H](C)C(=O)N[C@@H](CCCNC(=N)N)C(N)=O [XXA1_G2gE] (Ac-RPEIWYAQELKRFGDEFNAYYAR-NH2)
depolarization of platelets (in words) [5]: potent depolarization | Ki (Mcl-1 (residues 172-327)): ~31 nM | competition with fluorescently labeled Bim-BH3 for binding to Mcl-1 (in words) (Mcl-1 (residues 172-327)): Neither XXA1 nor XXA1_G2gE could compete | depolarization in the Mcl-1 dependent line (in words) [3]: low amount of depolarization | binding to Bcl-xL relative to XXA1 (in words) (Bcl-xL (residues 1-209) [6]; FP competition with 23-mer fluorescently labeled Bim-BH3): bound more tightly than XXA1 | EC50 [4]: 141 ± 50 nM | non-specific pore forming activities (DHL10 cells): None | binding to Bcl-2 (in words) (Bcl-2 (residues 1-217) [7]; [12]): bound tighter than XXA1 | binding to Bcl-w (in words) (Bcl-w (residues 1-164); [12]): bound tighter than XXA1 | potency relative to Bad [9]: ~ 7 fold

CC[C@H](C)[C@H](NC(C)=O)C(=O)N[C@@H](Cc1c[nH]c2ccccc12)C(=O)N[C@@H](Cc1ccc(O)cc1)C(=O)N[C@@H](C)C(=O)N[C@@H](CCC(N)=O)C(=O)NCC(=O)N[C@@H](CC(C)C)C(=O)N[C@@H](CCCCN)C(=O)N[C@@H](CCCNC(=N)N)C(=O)N[C@@H](Cc1ccccc1)C(=O)NCC(=O)N[C@@H](CC(=O)O)C(=O)N[C@@H](CCC(=O)O)C(=O)N[C@@H](Cc1ccccc1)C(=O)N[C@@H](CC(N)=O)C(=O)N[C@@H](C)C(=O)N[C@@H](Cc1ccc(O)cc1)C(=O)N[C@@H](CCCCN)C(N)=O [Y4eK_18] (Ac-IWYAQGLKRFGDEFNAYK-NH2)
reduction of affinity for Bcl-xL relative to XXA1_Y4eK (Bcl-xL (residues 1-209) [6]): ~ 18 fold | weaker binding to Bcl-2 than parent XXA1_Y4eK (Bcl-2 (residues 1-217) [7]): ~ 5 fold | weaker response than XXA1_Y4eK [8]: 3-4 fold

Bim-BH3 with the point mutation R3bK (peptide)
Ki (Bcl-xL (residues 1-209) [1]): < 0.1 nM

Hrk-BH3, unlabeled 23-residue peptide
Ki (Bcl-xL (residues 1-209) [1]): 10 nM

Bim-BH3 with the point mutation I2dY (peptide)
Ki (Bcl-xL (residues 1-209) [1]): < 0.1 nM | fold weaker binding than Bim-BH3 (Bcl-2 (residues 1-217) [2]): 5 fold

B1: Bad-BH3, unlabeled 23-residue peptide (peptide)
chain: Ac-WAAQRYGRELRRMSDEFVDSFKK-NH2
Ki (Bcl-xL (residues 1-209) [10]): ≤ 0.1 nM

B2: Y4eK_18 (designed binder)
chain: Ac-IWYAQGLKRFGDEFNAYK-NH2
fold weaker binding than XXA1_Y4eK (Bcl-2 (residues 1-217) [11]): ~5 fold | Ki (Bcl-xL (residues 1-209) [10]): ~2 nM
